From the array DNA melting data of Ke et al. (doi:10.1101/2024.01.08.574731)

What was measured:
[1] = melting temperature; fluorescence melt of hairpins on a sequencing array, two-state fit, raised by 9.35 °C to match UV melts; conditions: sodium 0.088 M
Procedure, shortened: (§1)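 Cy3 signals were normalised both to pre-quench Cy3 and to control constructs. They came from library hairpins carrying annealed Cy3 and quencher oligos on a sequenced MiSeq flow cell, imaged in 50 mM Na-HEPES pH 8.0, 25 mM NaCl, in 2.5 °C steps up to 60 °C. Bootstrapped two-state fits gave melting temperature and folding enthalpy, and four replicates were combined by inverse variance. Fitted temperatures were then raised by 9.35 °C to match UV melts.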

[2] = folding enthalpy; higher = less favourable; fluorescence melt of hairpins on a sequencing array, two-state fit; conditions: sodium 0.088 M
Procedure, shortened: as §1

Sequence | Tm [1] | folding enthalpy [2]
AATGCGAAAGCATT (((((....))))) | 64.9 °C | -15.3 kcal/mol
GTAGGAGGAAACTCTTAC (((.(((....))).))) | 34.8 °C | -17.8 kcal/mol
GATCCGGAGACGGATC ((((((....)))))) | 63.6 °C | -32.9 kcal/mol
GTATGCGAAAGCATCTAC ((((((....)))..))) | 40 °C | -11.3 kcal/mol
GCAAATTCGAAAGAATGC (((..(((....)))))) | 35.8 °C | -18.4 kcal/mol
GCCTAGCGAAAGCGCGGC (((..((....))..))) | 61.9 °C | -18.5 kcal/mol
GGGCACACGAAAGTGCCC (((..(((....)))))) | 67.3 °C | -30.4 kcal/mol
GCGCGGCGAAAGCCTAGC ((..(((....)))..)) | 61.1 °C | -26.9 kcal/mol
GGTGAGGGAAACCTTACC (((.(((....))).))) | 46.6 °C | -33.9 kcal/mol
GCGCGCGGAAACGCGCAC (.(((((....))))).) | 65.3 °C | -7.45 kcal/mol
GGGTTCGAAAGAACCCCC ((((((....)))..))) | 68.2 °C | -9.24 kcal/mol
GGAATCGAAAGATTCC ((((((....)))))) | 64.3 °C | -32.3 kcal/mol
GATCATACTAATGATC ((((((....)))))) | 46.8 °C | -34.9 kcal/mol
GCCCGTTCGAAAGAAGGC (((..(((....)))))) | 33.1 °C | -12.3 kcal/mol
GATCTAGGAAACTGGATC ((((.((....)).)))) | 41.8 °C | -34 kcal/mol
GTCACCGAAAGGTTGAC ((((((....))).))) | 51.4 °C | -27 kcal/mol
GTTGTACGAAAGTAAAC (((.(((....)))))) | 39.7 °C | -21.9 kcal/mol
GGCGGCGCGAAAGCGGCC (((..(((....)))))) | 59.5 °C | -9.35 kcal/mol
CGAGTCGGAAACGATCG (((.(((....)))))) | 40.8 °C | -27.4 kcal/mol
GCAGCCGGAAACGACCGC ((.(.((....)).).)) | 31.2 °C | -20.9 kcal/mol
AGAGGGAAACCTCT (((((....))))) | 43.4 °C | -16.6 kcal/mol
GAGTCGGGAAACTGGCTC (((.(.(....).).))) | 43.4 °C | -25.8 kcal/mol
GTACACGGAAACGTGTAC (((((((....))))))) | 63.4 °C | -37.7 kcal/mol
GATCAGAGGCTGATC ((((((...)))))) | 48.7 °C | -32.9 kcal/mol

Sequence | Tm [1] | folding enthalpy [2]
GCAGATGGAAACATCTGC (((((((....))))))) | 67.1 °C | -37.5 kcal/mol
GGACTCGGAAACGGGTCC ((((.((....)).)))) | 57.4 °C | -36.4 kcal/mol
GGTATCACGAAAGTGACC (((..(((....)))))) | 30 °C | -9.93 kcal/mol
GCACGGCGAAAGCAGCGC ((.(.((....)).).)) | 57.2 °C | -21.1 kcal/mol
ACCGAGAAATCGGT (((((....))))) | 49.5 °C | -18.3 kcal/mol
GAATAGGAAACTATTC ((((((....)))))) | 40.7 °C | -31 kcal/mol
GCTTACGAAAGTACTAGC ((((((....)))..))) | 31.8 °C | -13.6 kcal/mol
GCCGTCGGAAACGACAGC ((.((((....)))).)) | 53 °C | -16.6 kcal/mol
GATCTGACCCCAGATC ((((((....)))))) | 45.8 °C | -34.3 kcal/mol
GACTACGAAAGTAATGTC ((((((....)))..))) | 34.3 °C | -15.7 kcal/mol
GGAGTCGAAAGACTTCC ((((((....))).))) | 48.7 °C | -21.2 kcal/mol
GATCTAATGGTAGATC ((((((....)))))) | 35.4 °C | -27 kcal/mol
GCGTACCGACGC ((((....)))) | 50.9 °C | -22.5 kcal/mol
GGTCAACGAAAGTTACC (((.(((....)))))) | 38.2 °C | -20.6 kcal/mol
GCGACAGGAAACTACCGC (((..((....))..))) | 31.6 °C | -20.5 kcal/mol
GAGCGGGGAAACCTGCTC ((((.((....)).)))) | 57.3 °C | -30.6 kcal/mol
GCGATTCTCGC ((((...)))) | 52 °C | -21.7 kcal/mol
GAACCAGAAATGGTTC ((((((....)))))) | 54.2 °C | -33.6 kcal/mol
GCAGCTGGAAACAGTTGC (((.(((....))).))) | 53.1 °C | -51.6 kcal/mol
GATCGTGGTACGATC ((((((...)))))) | 58.2 °C | -34.7 kcal/mol
GAGATACGAAAGTAGCTC (((.(((....))).))) | 57.5 °C | -40.8 kcal/mol
GATCCATGACTGGATC ((((((....)))))) | 48.6 °C | -35.5 kcal/mol
GGCTGAGGAAACCCAGCC (((((.(....).))))) | 55 °C | -41.9 kcal/mol
